In ChEMBL document CHEMBL2384930, “Interventional effects of plumbagin on experimental ulcerative colitis in mice” (J Nat Prod, 2013):
Calls of active or inactive are those of the source. No cut-off for these calls is given here.

Legend:
Mus musculus [1] = assay: Antiinflammatory activity in C57-B16/J mouse DSS-induced ulcerative colitis model assessed as reduction of inflammatory CD14+/CD16+ level in peripheral blood at 8 to 10 mg/kg by flow cytometric analysis relative to DSS-treated control; assay type: functional; conditions: dose mg/kg 8-10
In short: (§1)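 Acute model: female C57-BL6/J mice, 8−10 weeks old, given 3% (w/v) DSS in drinking water, with bottles refilled at days 3 and 5. Oral dosing in drinking water (6, 8, 10 mg/kg, ethanol-dissolved) from day 6. Whole blood stained with anti-CD14-FITC/anti-CD16-PE for 30 min in the dark, RBC-lysed, then flow cytometry. Classic CD14+/CD16−, inflammatory CD14+/CD16+; n = 8.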

Mus musculus [2] = assay: Antiinflammatory activity in C57-B16/J mouse DSS-induced ulcerative colitis model assessed as reduction of inflammatory CD14+/CD16+ level in peripheral blood at 6 to 10 mg/kg by flow cytometric analysis relative to DSS-treated control; assay type: functional; set-up: scale not given: the % may be the effect or the level left; conditions: dose mg/kg 6-10; in short: as §1
Mus musculus [3] = assay: Antiinflammatory activity in C57-B16/J mouse DSS-induced ulcerative colitis model assessed as reduction in monocyte aggregation at 10 mg/kg by hematoxylin-eosin staining-based microscopic analysis; assay type: functional, organism-based; set-up: dose 10 mg/kg
In short: (§2)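 Female C57-BL6/J mice, 8−10 weeks old, given 3% (w/v) DSS in drinking water. Compound dissolved in ethanol and mixed into drinking water, given ad libitum. Colorectal sections stained with hematoxylin and eosin and examined at 400× for crypts, goblet cells, submucosa and monocyte aggregation.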

[4] = Oral bioavailability in rat; assay type: ADME, organism-based; conditions: in vivo
Mus musculus [5] = assay: Antiinflammatory activity in C57-B16/J mouse chronic DSS-induced ulcerative colitis model assessed as decrease in serum TNFalpha level at 10 mg/kg administered for total of 3 weeks for alternative weeks with water measured after 63 days by ELISA relative to DSS-treated control; assay type: functional, organism-based; set-up: dose 10 mg/kg
In short: (§3)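 Chronic model, 63 days: three cycles of 1 week 3% DSS, then 1 week of compound in drinking water, then 1 week of water. Serum from clotted blood (overnight, 3000g 10 min) analysed by sandwich ELISA with capture/detection antibodies, streptavidin-HRP and substrate, read at 450 nm. Means ± SE, n = 8−10, one-way ANOVA with Tukey test.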

Mus musculus [6] = assay: Antiinflammatory activity in C57-B16/J mouse chronic DSS-induced ulcerative colitis model assessed as decrease in serum IL-17 level at 8 mg/kg administered for total of 3 weeks for alternative weeks with water measured after 63 days by ELISA relative to DSS-treated control; assay type: functional, organism-based; set-up: dose 8 mg/kg; in short: as §3
Mus musculus [7] = assay: Antiinflammatory activity in C57-B16/J mouse chronic DSS-induced ulcerative colitis model assessed as restoration of colon size at 6 to 10 mg/kg administered for total of 3 weeks for alternative weeks with water measured after 63 days; assay type: functional, organism-based
In short: (§4)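 Chronic model in female C57-BL6/J mice: three 3-week cycles of DSS, compound in drinking water and plain water, over 63 days. Mice euthanized by isoflurane overdose and colon length measured (cm). Clinical index scored from body weight change, colorectal length, stool consistency, occult blood and prolapse; n = 10. Statistics by ANOVA with Tukey test.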

Mus musculus [8] = assay: Antiinflammatory activity in C57-B16/J mouse chronic DSS-induced ulcerative colitis model assessed as decrease in serum IFNgamma level at 10 mg/kg administered for total of 3 weeks for alternative weeks with water measured after 63 days by ELISA relative to DSS-treated control; assay type: functional, organism-based; set-up: dose 10 mg/kg; in short: as §3
Mus musculus [9] = assay: Antiinflammatory activity in C57-B16/J mouse chronic DSS-induced ulcerative colitis model assessed as suppression of clinical symptoms at 8 to 10 mg/kg administered for total of 3 weeks for alternative weeks with water measured after 63 days; assay type: functional, organism-based; in short: as §4
Mus musculus [10] = assay: Antiinflammatory activity in C57-B16/J mouse DSS-induced ulcerative colitis model assessed as restoration of goblet cells at 10 mg/kg by hematoxylin-eosin staining-based microscopic analysis; assay type: functional, organism-based; set-up: dose 10 mg/kg; in short: as §2
Mus musculus [11] = assay: Antiinflammatory activity in C57-B16/J mouse acute DSS-induced ulcerative colitis model assessed as suppression of clinical symptoms at 8 to 10 mg/kg administered on day 6 measured up to day 12; assay type: functional, organism-based
In short: (§5)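 Acute model: female C57-BL6/J mice, 8−10 weeks old, given 3% (w/v) DSS in drinking water. Dosing in drinking water ad libitum at 6, 8 or 10 mg/kg (ethanol stock) from day 6. Vehicle control received ethanol-water. Body weight recorded every other day as percent change. Disease index scored from weight change, stool consistency (1–4), fecal occult blood and prolapse; n = 10.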

Mus musculus [12] = assay: Antiinflammatory activity in C57-B16/J mouse DSS-induced ulcerative colitis model assessed as restoration of crypts at 10 mg/kg by hematoxylin-eosin staining-based microscopic analysis; assay type: functional, organism-based; set-up: dose 10 mg/kg; in short: as §2
Mus musculus [13] = assay: Antiinflammatory activity in C57-B16/J mouse acute DSS-induced ulcerative colitis model assessed as reversal of body weight loss at 6 to 10 mg/kg administered on day 6 measured up to day 12; assay type: functional, organism-based; in short: as §5
Mus musculus [14] = assay: Antiinflammatory activity in C57-B16/J mouse chronic DSS-induced ulcerative colitis model assessed as decrease in serum IL-17 level at 10 mg/kg administered for total of 3 weeks for alternative weeks with water measured after 63 days by ELISA relative to DSS-treated control; assay type: functional, organism-based; set-up: dose 10 mg/kg; in short: as §3
Mus musculus [15] = assay: Antiinflammatory activity in C57-B16/J mouse DSS-induced ulcerative colitis model assessed as restoration of submucosa at 10 mg/kg by hematoxylin-eosin staining-based microscopic analysis; assay type: functional, organism-based; set-up: dose 10 mg/kg; in short: as §2
Mus musculus [16] = assay: Toxicity in C57-B16/J mouse DSS-induced ulcerative colitis model assessed as circulating CD14+/CD16- level at 6 to 10 mg/kg by flow cytometric analysis relative to DSS-treated control; assay type: organism-based; set-up: dose 6-10 mg/kg; conditions: in vivo; in short: as §1

CC1=CC(=O)c2c(O)cccc2C1=O [PLUMBAGIN]
fold change (FC) (Mus musculus [1]): >3
Activity (Mus musculus [2]): 0.3%
Activity (Mus musculus [3]): Active
bioavailability [4]: 38%
Activity (Mus musculus [5]): Active
Activity (Mus musculus [6]): inactive
Activity (Mus musculus [7]): Active
Activity (Mus musculus [8]): Active
Activity (Mus musculus [9]): Active
Activity (Mus musculus [10]): Active
Activity (Mus musculus [11]): Active
Activity (Mus musculus [12]): Active
Activity (Mus musculus [13]): inactive
Activity (Mus musculus [14]): Active
Activity (Mus musculus [15]): Active
Activity (Mus musculus [16]): 77%
